Results taken from ChEMBL document CHEMBL4765334, “Chemical profiling of HIV-1 capsid-targeting antiviral PF74” (Eur J Med Chem, 2020).

Key:
[1] = tested on: TZM; test: (§1) Cytotoxicity against human TZM-GFP cells incubated for 72 hrs by XTT assay; format: cell-based; details: tzm, 72 h
In short: (§2)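 TZM-GFP cells seeded at 1 × 10^4 per well and exposed continuously to increasing compound concentrations for 72 h. Viable cell number read by XTT proliferation kit. CC50 fitted as log(inhibitor) vs normalized response, variable slope, per independent assay and averaged. Run in duplicate, at least two independent experiments, reported as mean ± standard deviation.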

[2] = tested on: Human immunodeficiency virus 1; test: Antiviral activity against HIV1 NL4-3 infected in human TZM-GFP cells assessed as number of GFP positive cells at 2 uM incubated for 48 hrs by imaging reader; format: functional; details: Human immunodeficiency virus 1, NL4-3, TZM
In short: (§3)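 TZM-GFP cells seeded 1 × 10^4/well; after 24 h medium replaced with compound at the stated single concentration, then 24 h later infected with HIV-1 (MOI = 1). After 48 h, GFP-positive cells counted by imaging and percent inhibition determined versus DMSO controls. Duplicate wells, at least two independent experiments.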

[3] = tested on: Human immunodeficiency virus 1; test: Binding affinity to covalently-crosslinked hexameric HIV1 capsid protein A14C/E45C/W184A/M185A mutant expressed in Escherichia coli BL21(DE3)RIL assessed as change in melting temperature at 20 uM incubated for 30 mins by thermal shift dye based fluorescence analysis
In short: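 Thermal shift: 15 μM CA121 in 50 mM sodium phosphate pH 8.0 with Sypro Orange and compound at 20 μM final or DMSO control. Heated 25 to 95 °C at 0.2 °C/10 s; fluorescence Ex 475–500, Em 520–590 nm. ΔTm = Tm(compound) − T0(DMSO) for CA hexamer melting.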

[4] = tested on: Human immunodeficiency virus 1; test: Antiviral activity against HIV1 NL4-3 infected in human TZM-GFP cells assessed as number of GFP positive cells at 20 uM incubated for 48 hrs by imaging reader; format: functional; details: Human immunodeficiency virus 1, NL4-3, TZM; in short: as §3
[5] = Stability of the compound in human plasma assessed as half life incubated for 3 hrs by LC-MS/MS analysis; format: ADME, cell-free
[6] = Metabolic stability at phase 1 in human liver microsomes assessed as half life at 1 uM by LC-MS/MS analysis; format: ADME, Microsome
[7] = Metabolic stability at phase 1 in mouse liver microsomes assessed as half life at 1 uM by LC-MS/MS analysis; format: ADME, Microsome; details: for t1/2: microsomes, 1 µM; for half-life at 1 µM: liver microsomes
[8] = Stability of the compound in mouse plasma assessed as half life incubated for 3 hrs by LC-MS/MS analysis; format: ADME, cell-free
[9] = tested on: Human immunodeficiency virus 1; test: Antiviral activity against HIV1 NL4-3 infected in human TZM-GFP cells assessed as number of GFP positive cells incubated for 48 hrs by imaging reader; format: functional, organism-based; details: Human immunodeficiency virus 1, NL4-3, TZM
In short: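 TZM-GFP cells seeded 1 × 10^4/well and given increasing compound concentrations 24 h later; infected with HIV-1 NL4-3 (MOI = 1) after a further 24 h. Read-out after 48 h: GFP-positive cell counts (LTR-driven) versus DMSO controls. EC50 fitted as log(inhibitor) vs normalized response, variable slope, per experiment and averaged; mean ± SD, duplicates, at least two independent experiments.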

[10] = as §1; format: cell-based; details: TZM-GFP cells; in short: as §2
[11] = Metabolic stability at phase 1 in human liver microsomes assessed as half life at 1 uM in presence of Cobi-cistat CYP3A inhibitor by LC-MS/MS analysis; format: ADME, Microsome
[12] = Metabolic stability at phase 1 in mouse liver microsomes assessed as half life at 1 uM in presence of Cobi-cistat CYP3A inhibitor by LC-MS/MS analysis; format: ADME, Microsome

Row | Structure (SMILES) | CC50 [1] [µM] | inhibition at 2 µM [2] [%] | ΔTm [3] [°C] | inhibition at 20 µM [4] [%] | t1/2 [5] [min] | t1/2 [6] [min] | t1/2 [7] [min] | t1/2 [8] [min] | EC50 [9] [µM] | half-life at 1 µM [7] [min] | CC50 at 72 h [10] [µM] | t1/2 [11] [min] | t1/2 [12] [min]
1 | CCN(C(=O)[C@H](Cc1ccccc1)NC(=O)Cc1c(C)n(C(C)C)c2ccccc12)c1ccccc1 | 23 | 39 | 7 | 99.7 | – | – | – | – | – | – | – | – | –
2 | Cc1ccc(N(C)C(=O)[C@H](Cc2ccccc2)NC(=O)Cc2c[nH]c3ccccc23)cc1 | 66 | – | 6.6 | – | > 360 | 1.5 | 0.6 | > 360 | 0.28 | – | – | – | –
3 | CCn1cc(CC(=O)N[C@@H](Cc2ccccc2)C(=O)N(C)c2ccc(F)cc2)c2ccccc21 | 18 | – | 7.1 | – | > 360 | 1.3 | – | > 360 | 0.27 | 0.5 | – | – | –
4 | CN(C(=O)[C@H](Cc1ccccc1)NC(=O)Cc1c[nH]c2ccccc12)c1cc(F)cc(F)c1 | < 50 | – | 2.3 | – | > 360 | 0.9 | 0.6 | > 360 | 2.5 | – | – | – | –
5 | COc1ccc(N(C)C(=O)[C@H](Cc2ccccc2)NC(=O)Cc2c(C)[nH]c3ccccc23)cc1 | > 100 | – | 8.4 | – | > 360 | 1 | 0.7 | > 360 | 0.63 | – | – | – | –
6 | CN(C(=O)[C@H](Cc1ccccc1)NC(=O)CCc1c[nH]c2ccccc12)c1ccccc1 | > 50 | 0 | 2.3 | 98 | – | – | – | – | – | – | – | – | –
7 | Cc1c(CC(=O)N[C@@H](Cc2ccccc2)C(=O)N(C)c2ccc(F)cc2)c2ccccc2n1C(C)C | 20 | – | 7.5 | – | > 360 | 0.6 | – | > 360 | 0.32 | 0.5 | – | – | –
8 | Cc1cccc(N(C)C(=O)[C@H](Cc2ccccc2)NC(=O)Cc2c[nH]c3ccccc23)c1 | > 50 | 37 | 1.6 | 98 | – | – | – | – | – | – | – | – | –
9 | Cc1ccc(N(C)C(=O)[C@H](Cc2ccccc2)NC(=O)Cc2c(C)[nH]c3ccccc23)cc1 | 72 | – | 9.1 | – | > 360 | 0.9 | – | > 360 | 0.31 | 0.5 | – | – | –
10 | CC(C)n1cc(CC(=O)N[C@@H](Cc2ccccc2)C(=O)N(C)c2ccccc2)c2ccccc21 | 21 | – | 6 | – | > 360 | 0.9 | – | > 360 | 0.33 | 0.5 | – | – | –
11 | CN(C(=O)[C@H](Cc1ccccc1)NC(=O)Cc1c[nH]c2ccccc12)c1cccc(C(F)(F)F)c1 | < 50 | 16 | 2.8 | 96 | – | – | – | – | – | – | – | – | –
12 | CN(C(=O)[C@H](Cc1ccccc1)NC(=O)Cc1c[nH]c2ccccc12)c1cccc(Cl)c1 | < 50 | 38 | 4.9 | 99.5 | – | – | – | – | – | – | – | – | –
13 | COc1ccc(N(C)C(=O)[C@H](Cc2ccccc2)NC(=O)Cc2c[nH]c3ccccc23)cc1 | > 100 | – | 6.2 | – | > 360 | 1.6 | 0.6 | > 360 | 0.23 | – | – | – | –
14 | COc1cccc(N(C)C(=O)[C@H](Cc2ccccc2)NC(=O)Cc2c[nH]c3ccccc23)c1 | > 50 | 41 | 1.3 | 97 | – | – | – | – | – | – | – | – | –
15 | CCn1cc(CC(=O)N[C@@H](Cc2ccccc2)C(=O)N(C)c2ccccc2)c2ccccc21 | 23 | – | 6.7 | – | > 360 | 0.9 | – | > 360 | 0.31 | 0.5 | – | – | –
16 | Cc1[nH]c2ccccc2c1CC(=O)N[C@@H](Cc1ccccc1)C(=O)N(C)c1ccc(F)cc1 | > 50 | – | 7 | – | > 360 | 1 | – | > 360 | 0.67 | 0.5 | – | – | –
17 | CCn1c(C)c(CC(=O)N[C@@H](Cc2ccccc2)C(=O)N(C)c2ccccc2)c2ccccc21 | 21 | – | 10.8 | – | > 360 | 1 | – | > 360 | 0.28 | 0.5 | – | – | –
18 | CN(C(=O)[C@H](Cc1ccccc1)NC(=O)Cc1c[nH]c2ccccc12)c1cccc(F)c1 | – | 39 | 2.5 | 97 | – | – | – | – | – | – | 50 | – | –
19 | CN(C(=O)[C@H](Cc1ccccc1)NC(=O)Cc1c[nH]c2ccccc12)c1ccccc1 | – | – | 6.1 | – | – | – | – | – | 0.46 | – | > 100 | – | –
20 | Cc1[nH]c2ccccc2c1CC(=O)N[C@@H](Cc1ccccc1)C(=O)N(C)c1cccc(Cl)c1 | – | – | 7.6 | – | – | – | – | – | 1.2 | – | < 50 | – | –
21 | CN(C(=O)[C@H](Cc1ccccc1)NC(=O)Cc1c[nH]c2ccccc12)c1ccc(Br)cc1 | 45 | – | 8.3 | – | > 360 | 2.1 | 0.7 | > 360 | 0.14 | – | – | 131 | 52
22 | CCN(C(=O)[C@H](Cc1ccccc1)NC(=O)Cc1c(C)[nH]c2ccccc12)c1ccccc1 | 82 | – | 8.5 | – | > 360 | 0.9 | – | > 360 | 0.25 | 0.5 | – | – | –
23 | CN(C(=O)[C@H](Cc1ccccc1)NC(=O)Cc1c[nH]c2ccccc12)c1ccc(F)cc1 | > 100 | – | 3.3 | – | > 360 | 1.3 | – | > 360 | 1.8 | 0.5 | – | – | –
24 | Cc1[nH]c2ccccc2c1CC(=O)N[C@@H](Cc1cccc(Br)c1)C(=O)N(C)c1ccccc1 | < 50 | 0 | 3.4 | 94 | – | – | – | – | – | – | – | – | –
25 | CCn1c(C)c(CC(=O)N[C@@H](Cc2ccccc2)C(=O)N(C)c2ccc(F)cc2)c2ccccc21 | 19 | – | 10.7 | – | > 360 | 1 | – | > 360 | 0.22 | 0.5 | – | – | –
26 | Cc1[nH]c2ccccc2c1CC(=O)N[C@@H](Cc1ccccc1)C(=O)N1CCC[C@H]1C(=O)Nc1ccccc1 | – | – | 0.6 | – | – | – | – | – | > 20 | – | > 50 | – | –
